# ChEMBL document CHEMBL4699498 (J Med Chem, 2020)
# The source made the active and inactive calls. No cut-off for these calls is given here.
# Columns and labels:
# [1] = Plasma concentration in ICR mouse at 25 mg/kg, ip at 0.25 hrs postinjection by LC-tandem mass spectrometry analysis; format: ADME, organism-based
# [2] = biological target: T1, Protein cereblon/Poly [ADP-ribose] polymerase 1 (Homo sapiens, UniProt P09874+Q96SW2); experiment: Protac activity at CRBN/PARP1 in human MDA-MB-436 cells assessed as induction of PARP1 degradation at 1 to 1000 nM incubated for 24 hrs by Western blot analysis; format: cell-based; details: dose nM 1-1000, time 24.0 hrs
# T1 sequence (P09874 2-1014 limits assumed): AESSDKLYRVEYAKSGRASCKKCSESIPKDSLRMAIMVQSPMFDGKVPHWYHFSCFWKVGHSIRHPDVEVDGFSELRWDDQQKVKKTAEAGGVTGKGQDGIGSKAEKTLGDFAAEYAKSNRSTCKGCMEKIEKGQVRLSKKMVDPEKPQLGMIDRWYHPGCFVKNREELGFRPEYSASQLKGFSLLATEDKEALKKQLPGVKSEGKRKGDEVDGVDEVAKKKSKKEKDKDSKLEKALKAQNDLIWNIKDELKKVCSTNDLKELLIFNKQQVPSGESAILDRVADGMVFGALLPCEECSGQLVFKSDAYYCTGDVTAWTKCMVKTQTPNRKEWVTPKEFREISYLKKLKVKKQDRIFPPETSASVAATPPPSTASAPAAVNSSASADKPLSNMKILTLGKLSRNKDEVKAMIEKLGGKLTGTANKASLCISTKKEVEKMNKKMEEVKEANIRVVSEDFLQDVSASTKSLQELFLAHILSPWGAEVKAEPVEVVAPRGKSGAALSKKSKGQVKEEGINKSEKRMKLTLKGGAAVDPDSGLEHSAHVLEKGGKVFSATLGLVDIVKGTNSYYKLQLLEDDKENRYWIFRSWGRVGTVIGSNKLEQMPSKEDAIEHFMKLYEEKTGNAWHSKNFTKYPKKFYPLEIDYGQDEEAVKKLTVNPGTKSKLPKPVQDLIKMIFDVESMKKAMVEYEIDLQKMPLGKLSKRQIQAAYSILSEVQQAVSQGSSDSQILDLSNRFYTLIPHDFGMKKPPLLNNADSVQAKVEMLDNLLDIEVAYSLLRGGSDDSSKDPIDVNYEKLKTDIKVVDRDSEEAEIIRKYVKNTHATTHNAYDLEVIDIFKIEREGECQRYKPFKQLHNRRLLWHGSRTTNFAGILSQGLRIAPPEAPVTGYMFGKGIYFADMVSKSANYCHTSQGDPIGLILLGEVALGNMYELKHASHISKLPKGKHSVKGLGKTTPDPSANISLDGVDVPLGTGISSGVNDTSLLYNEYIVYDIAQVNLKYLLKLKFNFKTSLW
# T1 sequence (Q96SW2 whole entry partner): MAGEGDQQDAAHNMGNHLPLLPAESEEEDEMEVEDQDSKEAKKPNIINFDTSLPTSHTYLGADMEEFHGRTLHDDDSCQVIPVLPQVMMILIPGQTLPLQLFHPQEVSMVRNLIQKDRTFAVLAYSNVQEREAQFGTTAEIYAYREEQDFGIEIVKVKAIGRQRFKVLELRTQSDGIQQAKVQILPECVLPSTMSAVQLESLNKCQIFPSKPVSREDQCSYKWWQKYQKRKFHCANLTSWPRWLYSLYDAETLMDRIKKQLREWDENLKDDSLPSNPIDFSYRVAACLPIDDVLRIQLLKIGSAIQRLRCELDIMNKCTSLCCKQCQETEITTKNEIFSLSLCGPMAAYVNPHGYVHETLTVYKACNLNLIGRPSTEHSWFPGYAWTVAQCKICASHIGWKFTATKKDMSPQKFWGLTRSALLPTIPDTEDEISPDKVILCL
# In short: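 PARP1 immunoblot of MDA-MB-436 lysates after 24 h exposure at 1, 10, 100 and 1000 nM; RIPA lysis, 20-30 µg protein per lane, β-tubulin as loading control, band density normalized to DMSO control.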
# [3] = biological target: T1, Protein cereblon/Poly [ADP-ribose] polymerase 1; experiment: Protac activity at CRBN/PARP1 in human SW620 cells assessed as reduction in PARP1 protein level at 0.01 to 10 uM incubated for 12 hrs by western blot analysis; format: cell-based; details: SW-620, dose microM 0.01-10, time 12.0 hrs
# In short: (§1)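 MDA-MB-436 or SW620 cells dosed at 1, 10, 100, 1000 nM and 10 µM for 12 h; PARP1 assessed by western blot of RIPA lysates (20-30 µg protein), β-tubulin as loading control.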
# [4] = biological target: T1, Protein cereblon/Poly [ADP-ribose] polymerase 1; experiment: Protac activity at CRBN/PARP1 in human MDA-MB-436 cells assessed as induction of PARP1 degradation at 30 nM incubated for 24 hrs in presence of proteasome inhibitor MG132 by Western blot analysis
# [5] = test system: LNCaP; experiment: Antiproliferation activity against human LNCAP assessed as cell growth inhibition incubated for 7 days by CCK-8 assay; format: functional, cell-based; details: time 7.0 day
# In short: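 Cells were sub-cultured at least twice and seeded for 24 h before dosing. Compounds came from 10 mM DMSO stocks, given as 10 points of 3-fold serial dilution starting at 10-20 μM. Incubation was about 7 days (Capan-1 13 days) at 37 °C, 5% CO2. Read-out was CCK-8 absorbance at 450 nm, as % growth versus DMSO wells (duplicate wells). IC50 was fitted by nonlinear regression; three independent experiments.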
# [6] = biological target: T1, Protein cereblon/Poly [ADP-ribose] polymerase 1; experiment: Protac activity at CRBN/PARP1 in human MDA-MB-436 cells assessed as reduction in PARP1 protein level at 0.01 to 10 uM incubated for 12 hrs by western blot analysis; format: cell-based; details: dose microM 0.01-10, time 12.0 hrs; in short: as §1
# [7] = test system: CAPAN-1; experiment: Induction of DNA damage in human Capan1 cells assessed as increase in gammaH2AX foci formation incubated for 24 hrs by Western blot analysis; format: functional, cell-based; details: dose microM 0.1-10, time 24.0 hrs
# In short: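 MDA-MB-436 (BRCA1-/-) or Capan-1 (BRCA2-/-) cells were treated 24 h at the indicated concentrations. Lysis was in RIPA buffer with protease inhibitors, and 20-30 μg protein was run on SDS-PAGE. Blots were probed for γH2AX, with β-tubulin as the loading control, and detected by ECL.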
# [8] = Acute toxicity in Balb/c mouse xenografted with CAPAN-1 cells assessed as mean weight loss at 25 mg/kg, ip qd administered for 5 days in presence of cisplatin measured on day 10 relative to control; format: organism-based; details: in vivo, 120 h, time 5 day
# In short: (§2)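 Male BALB/c nude mice carried Capan-1 xenografts (5×10^6 cells s.c.), randomized at ~150 mm³ (6 per group). Treatment was 25 or 50 mg/kg intraperitoneally or 100 mg/kg by oral gavage, once daily on days 0-4. Cisplatin 6 mg/kg in saline was given intraperitoneally on day 2, 45 min after the partner drug. Tumor volume and body weight were measured 2-3 times weekly.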
# [9] = AUC (0 to infinity) in ICR mouse at 25 mg/kg, ip by LC-tandem mass spectrometry analysis; format: ADME, organism-based; parameters: time infinity, route intraperitoneal, dose 25 mg/kg; details: in vivo
# In short: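 Female ICR mice (20-23 g, 6-7 weeks old, n = 3) received a single 25 mg/kg intraperitoneal dose formulated in 5% DMSO/15% Solutol HS15/80% D5W. Plasma was sampled at 0.5, 1, 2, 4, 6, 8 and 24 h and protein-precipitated with methanol. Compound was quantified by LC-MS/MS against a standard curve.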
# [10] = test system: Mus musculus; experiment: Induction of PARP1 degradation in SW-620 cells xenografted Balb/c mouse at 25 mg/kg, ip at 1 to 24 hrs by Western blotting analysis; format: functional, organism-based; details: time hrs 1-24
# In short: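 Male BALB/c nude mice carried subcutaneous SW620 xenografts (6×10^6 cells); at 200-300 mm³ they were randomized. A single 25 mg/kg intraperitoneal dose was given. Tumors were harvested at 1, 3, 6 and 24 h, and vehicle controls at 3 h. Tumors were frozen, ground in liquid nitrogen, and PARP1 was analysed by western blot against β-tubulin.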
# [11] = biological target: T1, Protein cereblon/Poly [ADP-ribose] polymerase 1; experiment: Protac activity at CRBN/PARP1 in human LNCaP cells assessed as induction of PARP1 degradation at 30 nM incubated for 1 to 24 hrs by Western blot analysis; format: cell-based; details: time hrs 1-24
# [12] = test system: SW-620; experiment: Potentiation of MMS induced cytotoxicity against human SW-620 cells preincubated for 1 hr followed by addition of MMS measured after 5 days by CCK-8 assay; format: functional, cell-based; details: dose nM 3-300, time 1.0 hrs
# In short: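 SW620 cells (1000/well) were attached for 24 h, then preincubated 1 h with DMSO or a single compound concentration (3, 10, 100 or 300 nM). MMS was then added at 0-15 μg/mL (final concentration not stated). Incubation ran 5 days, followed by CCK-8 read at 450 nm. Growth was expressed as % of DMSO-only wells, mean of three wells.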
# [13] = biological target: T1, Protein cereblon/Poly [ADP-ribose] polymerase 1; experiment: Protac activity at CRBN/PARP1 in human MDA-MB-436 cells assessed as induction of PARP1 degradation at 30 nM incubated for 24 hrs in presence of NEDD8-activating E1 enzyme inhibitor MLN4924 by Western blot analysis
# [14] = test system: HEK293; experiment: Cytotoxicity against human HEK293 cells assessed as cell viability incubated for 120 hrs by CCK-8 assay; format: cell-based; details: hek293, 120 h
# [15] = test system: CAPAN-1; experiment: Potentiation of cisplatin induced antitumor activity against CAPAN-1 cells xenografted in Balb/c mouse administered intraperitoneally once daily for 5 days; format: functional; details: dose mg/kg 25-50, time 5.0 day; in short: as §2
# [16] = test system: MCF-10A; experiment: Cytotoxicity against human MCF-10A cells assessed as reduction in cell viability incubated for 120 hrs by CCK-8 assay; format: cell-based
# [17] = biological target: T1, Protein cereblon/Poly [ADP-ribose] polymerase 1; experiment: Protac activity at CRBN/PARP1 in human MDA-MB-436 cells assessed as induction of PARP1 degradation at 100 nM measured after 5 days by Western blot analysis; format: cell-based; details: time 5.0 day
# In short: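 MDA-MB-436 cells kept at 100 nM for up to 5 days; PARP1 followed by western blot against β-tubulin.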
# [18] = Cytotoxicity against […] H9c2 cells assessed as reduction in cell viability incubated for 120 hrs by CCK-8 assay; format: cell-based; details: h9c2, 120 h
compound,measurement,setting,value
O=C(CCCCCCCCCCC(=O)N1CCN(C(=O)c2cc(Cc3n[nH]c(=O)c4ccccc34)ccc2F)CC1)NCCNc1cccc2c1C(=O)N(C1CCC(=O)NC1=O)C2=O (stereo not drawn),concentration at 0.25 h,[1],2100 nM
same,Activity,[2],Active
same,Activity,[3],Active
same,Activity,[4],inactive
same,Activity,[5],Active
same,Activity,[6],Active
same,Activity,[7],Dose-dependent effect
same,Activity,[8],9%
same,AUC(0-inf),[9],5360 ng·h/mL
same,Activity,[10],Active
same,Activity,[11],Active
same,Activity,[12],Dose-dependent effect
same,Activity,[13],inactive
same,Activity,[14],Non-Toxic
same,Activity,[15],Dose-dependent effect
same,Activity,[16],Non-Toxic
same,Activity,[17],Active
same,Activity,[18],Non-Toxic
